# Source: ChEMBL document CHEMBL4371014, “Novel Allosteric Ligands of γ-Aminobutyric Acid Transporter 1 (GAT1) by MS Based Screening of Pseudostatic Hydrazone Libraries” (J Med Chem, 2018)
# Target: Sodium- and chloride-dependent GABA transporter 1 (Mus musculus) (UniProt P31648)
# Assay: Inhibition of NO711 binding to mouse GAT1 expressed in HEK293 cell membranes assessed as residual binding at 1 uM preincubated for 4 hrs followed by NO711 addition and measured after 40 mins by LC-ESI-MS/MS analysis relative to control
# Outline: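 Single hydrazones formed in situ in the presence of mouse GAT1 from one aldehyde (1.0 µM) and hydrazine (200 µM). Formation ran 4 h, then NO711 MS marker was added for 40 min. Specifically bound NO711 was freed from the target and quantified by LC-ESI-MS/MS. Results are % remaining specific binding, means±SD of four replicates.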
row,SMILES,Activity [%]
1,COc1cc(/C=N/NCC[C@@H]2CNC[C@H](C(=O)O)C2)cc(OC)c1O (racemic),62
2,COc1cccc(F)c1-c1ccccc1/C=N/NC[C@@H]1CNC[C@H](C(=O)O)C1 (racemic),70
3,Cc1ccc(-c2cccc(/C=N/NC[C@@H]3CNC[C@H](C(=O)O)C3)c2)cc1 (racemic),61
4,Cc1ccc(-c2ccsc2/C=N/NCC[C@@H]2CNC[C@H](C(=O)O)C2)cc1 (racemic),83
5,Cc1ccc(-c2ccsc2/C=N/NC[C@@H]2CNC[C@H](C(=O)O)C2)c(C)c1 (racemic),80
6,Cc1cccc2cc(/C=N/NCC[C@@H]3CNC[C@H](C(=O)O)C3)c(Cl)nc12 (racemic),62
7,Cc1ccccc1-c1ccsc1/C=N/NCC[C@@H]1CNC[C@H](C(=O)O)C1 (racemic),64
8,Cc1ccsc1-c1ccccc1/C=N/NCC[C@@H]1CNC[C@H](C(=O)O)C1 (racemic),61
9,Cc1ccsc1-c1sc(/C=N/NCC[C@@H]2CNC[C@H](C(=O)O)C2)cc1C (racemic),79
10,Cc1ccsc1-c1sc(/C=N/NC[C@H]2CNC[C@H](C(=O)O)C2)cc1C (racemic),> 50
11,Cn1c(/C=N/NC[C@@H]2CNC[C@H](C(=O)O)C2)ccc1-c1ccc(Cl)cc1 (racemic),87
12,Cn1cnnc1Sc1ccc(/C=N/NCC[C@@H]2CNC[C@H](C(=O)O)C2)o1 (racemic),73
13,Cn1cnnc1Sc1ccc(/C=N/NC[C@@H]2CNC[C@H](C(=O)O)C2)o1 (racemic),84
14,Nc1ncc(-c2ccccc2/C=N/NC[C@@H]2CNC[C@H](C(=O)O)C2)cn1 (racemic),93
15,O=C(O)[C@H]1CNC[C@@H](CCN/N=C/c2ccc(-c3cc(C(F)(F)F)cc(C(F)(F)F)c3)o2)C1 (racemic),76
16,O=C(O)[C@H]1CNC[C@@H](CCN/N=C/c2ccc(-c3cc(C(F)(F)F)ccc3Cl)o2)C1 (racemic),54
17,O=C(O)[C@H]1CNC[C@@H](CCN/N=C/c2ccc(-c3ccc(Br)cc3)o2)C1 (racemic),65
18,O=C(O)[C@H]1CNC[C@@H](CCN/N=C/c2ccc(-c3ccc(Cl)cc3)o2)C1 (racemic),62
19,O=C(O)[C@H]1CNC[C@@H](CCN/N=C/c2ccc(-c3ccc(Cl)cc3F)o2)C1 (racemic),64
20,O=C(O)[C@H]1CNC[C@@H](CCN/N=C/c2ccc(-c3ccc(Cl)cc3[N+](=O)[O-])o2)C1 (racemic),60
21,O=C(O)[C@H]1CNC[C@@H](CCN/N=C/c2ccc(-c3ccc(F)c(C(F)(F)F)c3)o2)C1 (racemic),72

row,SMILES,Activity [%]
1,O=C(O)[C@H]1CNC[C@@H](CCN/N=C/c2ccc(-c3cccc(C(F)(F)F)c3)o2)C1 (racemic),70
2,O=C(O)[C@H]1CNC[C@@H](CCN/N=C/c2ccc(-c3cccc(Cl)c3)o2)C1 (racemic),69
3,O=C(O)[C@H]1CNC[C@@H](CCN/N=C/c2ccc(-c3cccc4ccccc34)o2)C1 (racemic),58
4,O=C(O)[C@H]1CNC[C@@H](CCN/N=C/c2ccc(-c3ccccc3)o2)C1 (racemic),61
5,O=C(O)[C@H]1CNC[C@@H](CCN/N=C/c2ccc(-c3ccccc3C(F)(F)F)o2)C1 (racemic),60
6,O=C(O)[C@H]1CNC[C@@H](CCN/N=C/c2ccc(-c3ccccc3Cl)o2)C1 (racemic),52
7,O=C(O)[C@H]1CNC[C@@H](CCN/N=C/c2ccc(-c3ccccc3OC(F)(F)F)o2)C1 (racemic),59
8,O=C(O)[C@H]1CNC[C@@H](CCN/N=C/c2ccc(-c3ccn[nH]3)o2)C1 (racemic),72
9,O=C(O)[C@H]1CNC[C@@H](CCN/N=C/c2ccc(C#Cc3ccccc3)s2)C1 (racemic),71
10,O=C(O)[C@H]1CNC[C@@H](CCN/N=C/c2ccccc2-c2ccsc2)C1 (racemic),80
11,O=C(O)[C@H]1CNC[C@@H](CCN/N=C/c2ccccc2-n2cccc2)C1 (racemic),82
12,O=C(O)[C@H]1CNC[C@@H](CCN/N=C/c2cccn2-c2ccc(C(F)(F)F)cc2)C1 (racemic),74
13,O=C(O)[C@H]1CNC[C@@H](CCN/N=C/c2ccco2)C1 (racemic),60
14,O=C(O)[C@H]1CNC[C@@H](CCN/N=C/c2cnc(-c3ccccn3)nc2)C1 (racemic),83
15,O=C(O)[C@H]1CNC[C@@H](CCN/N=C/c2csc3ccccc23)C1 (racemic),75
16,O=C(O)[C@H]1CNC[C@@H](CCN/N=C/c2sccc2-n2cccc2)C1 (racemic),72
17,O=C(O)[C@H]1CNC[C@@H](CN/N=C/c2cc(Br)co2)C1 (racemic),53
18,O=C(O)[C@H]1CNC[C@@H](CN/N=C/c2ccc(-c3ccc(Br)cc3)o2)C1 (racemic),59
19,O=C(O)[C@H]1CNC[C@@H](CN/N=C/c2ccc(-c3ccc(Cl)cc3)o2)C1 (racemic),56
20,O=C(O)[C@H]1CNC[C@@H](CN/N=C/c2ccc(-c3ccc(Cl)cc3)s2)C1 (racemic),75
21,O=C(O)[C@H]1CNC[C@@H](CN/N=C/c2ccc(-c3ccc(Cl)cc3Cl)o2)C1 (racemic),40

row,SMILES,Activity [%]
1,O=C(O)[C@H]1CNC[C@@H](CN/N=C/c2ccc(-c3ccc(Cl)cc3F)o2)C1 (racemic),67
2,O=C(O)[C@H]1CNC[C@@H](CN/N=C/c2ccc(-c3ccc(Cl)cc3[N+](=O)[O-])o2)C1 (racemic),37
3,O=C(O)[C@H]1CNC[C@@H](CN/N=C/c2ccc(-c3ccc(F)c(C(F)(F)F)c3)o2)C1 (racemic),36
4,O=C(O)[C@H]1CNC[C@@H](CN/N=C/c2ccc(-c3cccc(C(F)(F)F)c3)o2)C1 (racemic),38
5,O=C(O)[C@H]1CNC[C@@H](CN/N=C/c2ccc(-c3cccc(Cl)c3)o2)C1 (racemic),46
6,O=C(O)[C@H]1CNC[C@@H](CN/N=C/c2ccc(-c3ccccc3)[nH]2)C1 (racemic),85
7,O=C(O)[C@H]1CNC[C@@H](CN/N=C/c2ccc(-c3ccccc3)o2)C1 (racemic),68
8,O=C(O)[C@H]1CNC[C@@H](CN/N=C/c2ccc(-c3ccccc3)s2)C1 (racemic),55
9,O=C(O)[C@H]1CNC[C@@H](CN/N=C/c2ccc(-c3ccccc3Br)o2)C1 (racemic),36
10,O=C(O)[C@H]1CNC[C@@H](CN/N=C/c2ccc(-c3ccccc3C(F)(F)F)o2)C1 (racemic),49
11,O=C(O)[C@H]1CNC[C@@H](CN/N=C/c2ccc(-c3ccccc3Cl)o2)C1 (racemic),48
12,O=C(O)[C@H]1CNC[C@@H](CN/N=C/c2ccc(-c3ccn[nH]3)o2)C1 (racemic),81
13,O=C(O)[C@H]1CNC[C@@H](CN/N=C/c2ccc(Br)o2)C1 (racemic),55
14,O=C(O)[C@H]1CNC[C@@H](CN/N=C/c2ccc(I)o2)C1 (racemic),69
15,O=C(O)[C@H]1CNC[C@@H](CN/N=C/c2ccc[nH]2)C1 (racemic),89
16,O=C(O)[C@H]1CNC[C@@H](CN/N=C/c2cccc(-c3ccc(Cl)cc3)c2)C1 (racemic),52
17,O=C(O)[C@H]1CNC[C@@H](CN/N=C/c2cccc(-c3ccc(F)cc3)c2)C1 (racemic),50
18,O=C(O)[C@H]1CNC[C@@H](CN/N=C/c2cccc(-c3ccccc3)c2)C1 (racemic),52
19,O=C(O)[C@H]1CNC[C@@H](CN/N=C/c2cccs2)C1 (racemic),67
20,O=C(O)[C@H]1CNC[C@@H](CN/N=C/c2cnc(-c3ccc4ccccc4c3)nc2)C1 (racemic),27
21,O=C(O)[C@H]1CNC[C@@H](CN/N=C/c2cnc(-c3cccc4ccccc34)nc2)C1 (racemic),61

row,SMILES,Activity [%]
1,O=C(O)[C@H]1CNC[C@@H](CN/N=C/c2cnc(-c3ccccc3)nc2)C1 (racemic),55
2,O=C(O)[C@H]1CNC[C@@H](CN/N=C/c2cnc(-c3ccccc3F)nc2)C1 (racemic),68
3,O=C(O)[C@H]1CNC[C@@H](CN/N=C/c2cnc(-c3ccco3)nc2)C1 (racemic),73
4,O=C(O)[C@H]1CNC[C@@H](CN/N=C/c2cnc(-c3cccs3)nc2)C1 (racemic),60
5,O=C(O)[C@H]1CNC[C@@H](CN/N=C/c2cnc(N3CCCCC3)nc2)C1 (racemic),69
6,O=C(O)[C@H]1CNC[C@@H](CN/N=C/c2cnc(NCc3ccccc3)nc2)C1 (racemic),60
7,O=C(O)[C@H]1CNC[C@@H](CN/N=C/c2cnc(SCc3ccccc3)nc2)C1 (racemic),53
8,O=C(O)[C@H]1CNC[C@@H](CN/N=C/c2cncnc2)C1 (racemic),64
9,O=C(O)[C@H]1CNC[C@@H](CN/N=C/c2sccc2-c2ccc(C(F)(F)F)cc2C(F)(F)F)C1 (racemic),88
10,O=C(O)[C@H]1CNC[C@@H](CN/N=C/c2sccc2-c2ccc(Cl)cc2)C1 (racemic),80
11,O=C(O)[C@H]1CNC[C@@H](CN/N=C/c2sccc2-c2ccc(Cl)cc2Cl)C1 (racemic),81
12,O=C(O)[C@H]1CNC[C@@H](CN/N=C/c2sccc2-c2ccc(F)cc2F)C1 (racemic),80
13,O=C(O)[C@H]1CNC[C@@H](CN/N=C/c2sccc2-c2ccccc2)C1 (racemic),85
14,O=C(O)[C@H]1CNC[C@@H](CN/N=C/c2sccc2-c2ccccc2Cl)C1 (racemic),84
15,O=C(O)[C@H]1CNC[C@@H](CN/N=C/c2sccc2-c2ccccc2F)C1 (racemic),84
16,O=C(O)[C@H]1CNC[C@H](CN/N=C/c2ccc(-c3ccc(C(F)(F)F)cc3Cl)o2)C1 (racemic),> 50
17,O=C(O)[C@H]1CNC[C@H](CN/N=C/c2ccccc2-n2cccc2)C1 (racemic),> 50
18,O=C(O)[C@H]1CNC[C@H](CN/N=C/c2csc3ccccc23)C1 (racemic),> 50
19,O=C(O)[C@H]1CNC[C@H](CN/N=C/c2sccc2-n2cccc2)C1 (racemic),> 50
